One assay deals with HepG2. Nature of the assay: Antiproliferative activity against human HepG2 cells after 24 hrs by Alamar blue assay. The class given is functional, cell-based. In short, it runs like this: (§1)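 Cells seeded at 5000 per well and preincubated 24 h at 37 °C/5% CO₂, then exposed to compounds in DMSO (final DMSO 0.5%; DMSO-only controls) at 6.25–200 µM for a further 24 h at 37 °C. Alamar Blue added to 10% final, fluorescence read (ex 535/em 590 nm) after 4 h and 24 h further incubation. IC50 from triplicates.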

Assay [1] can be described thus: Antiproliferative activity against rat PC12 cells after 24 hrs by Alamar blue assay. In kind it is functional, cell-based, PC-12. In short, it runs like this: as §1
For orientation: The colour change of resazurin is a common sign of viable cells or microbes.

Assay [2] is described as follows: Antiproliferative activity against human HL60 cells after 24 hrs by Alamar blue assay. The class given is functional, cell-based, HL-60. In short, it runs like this: as §1
[3] abbreviates: Homo sapiens, HepG2, 24 h, read-out: IC50.
[4] abbreviates: Rattus norvegicus, PC-12, 24 h, read-out: IC50.
[5] abbreviates: Homo sapiens, HL-60, 24 h, read-out: IC50.

As for `CCCCCCCCCCCCC/C=C/[C@@H](O)[C@H](CO)NC(C)=O`, the IC50 (as a rule, the point on the concentration scale where inhibition reaches its midpoint) with HepG2 (setting [3]) stood at 58 µM; in assay [1] (setting [4]), 98 µM; in assay [2] (setting [5]), 26 µM.
With `CCCCCCCCCCCCC/C=C/C(=O)[C@H](CO)NC(C)=O`, the IC50 in the assay on HepG2 (setting [3]) is 175 µM; in assay [1] (setting [4]), over 200 µM; in assay [2] (setting [5]), 43 µM.
For the compound `CCCCCCCCc1ccc(/C=C/[C@@H](O)[C@H](CO)NC(C)=O)cc1`, the IC50 in the assay on HepG2 (setting [3]) stood at 31 µM; in assay [1] (setting [4]), 40 µM; in assay [2] (setting [5]), 11 µM.
As for `CC(=O)N[C@@H](CO)[C@H](O)/C=C/c1ccc(-c2ccccc2)cc1`, the IC50 entry (in the assay on HepG2 (hepg2); in assay [1] (pc-12); in assay [2] (hl-60)) was “ND(Unstable)” each time.
For `CCCCCCCCc1ccc(/C=C/C(=O)[C@H](CO)NC(C)=O)cc1`, the IC50 is 65 µM with HepG2 (setting [3]), 70 µM in assay [1] (setting [4]) and “ND(Unstable)” in assay [2] (hl-60).
Regarding `CC(=O)N[C@@H](CO)C(=O)/C=C/c1ccccc1`, the values for the IC50 (in the assay with HepG2 (setting [3]); in assay [1] (setting [4]); in assay [2] (setting [5])) were over 200 µM, 42 µM and 48 µM, respectively.
As for `CC(=O)N[C@@H](CO)C(=O)/C=C/c1ccc(-c2ccccc2)cc1`, the IC50 in the assay with HepG2 (setting [3]) was 41 µM; in assay [1] (setting [4]) it was 59 µM; in assay [2] (setting [5]) it was 50 µM.
On to `CC(=O)N[C@@H](CO)[C@H](O)/C=C/c1ccccc1`, for which the IC50 result (in the assay on HepG2 (hepg2); in assay [1] (pc-12); in assay [2] (hl-60)) was “ND(Unstable)” throughout.

(Values after ChEMBL document CHEMBL3351976, “Flexible, polymer-supported synthesis of sphingosine derivatives provides ceramides with enhanced biological activity” (Bioorg Med Chem, 2014).)
